Series [1] relates to Mus musculus. As to the kind of experiment: Compound was evaluated for PAF-induced lethality in mouse (intraperitoneally at a dose of 1.0 mg/kg in saline 0.5 hr before lethal intravenous PAF challenge 75-150 mg/kg). It is filed as ADME, organism-based. The arrangement: dose 1 mg/kg, route intraperitoneal. The settings on record: in vivo. In outline:
(§1)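 Female Swiss-Webster mice (20-25 g) received test compound ip in saline (10 mL/Kg); controls got saline alone. The PAF dose was chosen daily from small pilot groups. Survival was scored at 1.5 h and recorded as dead/total.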

For series [2], the system named is Mus musculus. As to the kind of experiment: Compound was evaluated for PAF-induced lethality in mouse (intraperitoneally at a dose of 1.0 mg/kg in saline 0.5 hr before lethal intravenous PAF challenge 75-150 mg/kg); 8/13. It is filed as ADME, organism-based. Also noted: dose 1 mg/kg, route intravenous. The settings on record: in vivo. In outline:
as §1

For series [3], the species on record is Oryctolagus cuniculus. As to the kind of experiment: Concentration required to inhibit PAF (5*10e-8 M) induced platelet aggregation in rabbit platelet rich plasma(PRP) by 50%. The class given is functional, organism-based. In outline: (§2)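 Rabbit PRP came from blood spun at 800 rpm for 15 min at room temperature, with platelet counts of 350 000–550 000/µL. PRP was equilibrated 1–2 min at 37 °C in an aggregometer. It was preincubated 5 min with test compound (final 10^-8 to 10^-5 M; methanol stock diluted in saline) or saline, then challenged with L-C16-PAF. IC50 was taken from concentration–response curves of aggregation magnitude and averaged over separate determinations.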

The test system of series [4] is Mus musculus. As to the kind of experiment: Compound was evaluated for PAF-induced lethality in mouse (intraperitoneally at a dose of 1.0 mg/kg in saline 0.5 hr before lethal intravenous PAF challenge 75-150 mg/kg); 9/24. It is filed as ADME, organism-based. The arrangement: dose 1 mg/kg. The settings on record: in vivo. In outline:
as §1

The species named for series [5] is Oryctolagus cuniculus. As to the kind of experiment: Concentration required to inhibit PAF (5*10e-7 M) induced platelet aggregation in rabbit platelet rich plasma(PRP) by 50%. The class given is functional, organism-based. In outline:
as §2

In series [6] the test system is Mus musculus. As to the kind of experiment: Compound was evaluated for PAF-induced lethality in mouse (intraperitoneally at a dose of 1.0 mg/kg in saline 0.5 hr before lethal intravenous PAF challenge 75-150 mg/kg); 2/10. It is filed as ADME, organism-based. Also noted: dose 1 mg/kg. Conditions: in vivo. A digest of the protocol:
as §1

Series [7] has as its system Mus musculus. As to the kind of experiment: Compound was evaluated for PAF-induced lethality in mouse (intraperitoneally at a dose of 1.0 mg/kg in saline 0.5 hr before lethal intravenous PAF challenge 75-150 mg/kg); 4/12. The class given is ADME, organism-based. The arrangement: dose 1 mg/kg. Conditions: in vivo. In outline: as §1
Series [8] deals with Mus musculus. As to the kind of experiment: Compound was evaluated for PAF-induced lethality in mouse (intraperitoneally at a dose of 1.0 mg/kg in saline 0.5 hr before lethal intravenous PAF challenge 75-150 mg/kg); 5/12. The class given is ADME, organism-based. Also noted: dose 1 mg/kg, route intravenous. The settings on record: in vivo. A digest of the protocol: as §1
Series [9] concerns Mus musculus. As to the kind of experiment: Compound was evaluated for PAF-induced lethality in mouse (intraperitoneally at a dose of 1.0 mg/kg in saline 0.5 hr before lethal intravenous PAF challenge 75-150 mg/kg); 12/12. The class given is ADME, organism-based. The arrangement: dose 1 mg/kg. Conditions: in vivo. In outline: as §1
Series [10] is filed under the species Oryctolagus cuniculus. As to the kind of experiment: Concentration required to inhibit PAF (5*10e-8 M) induced platelet aggregation in rabbit platelet rich plasma(PRP) by 50% at 10 uM. It is filed as functional.
Series [11] relates to Mus musculus. As to the kind of experiment: Compound was evaluated for PAF-induced lethality in mouse (intraperitoneally at a dose of 1.0 mg/kg in saline 0.5 hr before lethal intravenous PAF challenge 75-150 mg/kg); 11/15. The class given is ADME, organism-based. Also noted: dose 1 mg/kg. The settings on record: in vivo. In outline:
as §1

For series [12], the system named is Mus musculus. As to the kind of experiment: Compound was evaluated for PAF-induced lethality in mouse (intraperitoneally at a dose of 1.0 mg/kg in saline 0.5 h before lethal intravenous PAF challenge 75-150 mg/kg); 12/14. It is filed as ADME, organism-based. The arrangement: dose 1 mg/kg. Conditions: in vivo. A digest of the protocol:
as §1

Series [13] concerns Mus musculus. As to the kind of experiment: Compound was evaluated for PAF-induced lethality in mouse (intraperitoneally at a dose of 1.0 mg/kg in saline 0.5 hr before lethal intravenous PAF challenge 75-150 mg/kg); 11/13. The class given is ADME, organism-based. The arrangement: dose 1 mg/kg. Conditions: in vivo. In outline: as §1
Series [14] has as its system Mus musculus. As to the kind of experiment: Compound was evaluated for PAF-induced lethality in mouse (intraperitoneally at a dose of 1.0 mg/kg in saline 0.5 hr before lethal intravenous PAF challenge 75-150 mg/kg); 9/23. It is filed as ADME, organism-based. The arrangement: dose 1 mg/kg, route intravenous. The settings on record: in vivo. In outline: as §1

SMILES strings stand for the structures.

As for `CCCCCCCCCCCCCCOc1ccc(CN(C(=O)NC)c2cccc(C[n+]3csc(C)c3)c2)cc1.[Br-]`, the Lethality in the series with Mus musculus [1] is 62%. For the same compound, the Dead/total in the series with Mus musculus [2] was 8. Further, in the series listed under Oryctolagus cuniculus [3], it took 530 nM to reach half-maximal inhibition (IC50). Regarding `CCCCCCCCCCCCCCOc1ccc(N(Cc2cccc(C[n+]3csc(C)c3)c2)C(C)=O)cc1`, the concentration for half-maximal inhibition (IC50) (commonly the concentration needed to halve the response being measured) in the series listed under Oryctolagus cuniculus [3] worked out at 1000 nM. The same measure, in the same setting: for `CCCCCCCCCCCCCCOc1c(C)cc(CNC(=O)c2cccc(C[n+]3csc(C)c3)c2)cc1C` the value was 3100 nM.

`CCCCCCCCCCCCCCOc1ccc(CN(C(C)=O)c2cccc(C[n+]3csc(C)c3)c2)cc1.[Br-]` returned a Lethality in the series on Mus musculus [1] of 38%. The same compound returned a Dead/total in the series on Mus musculus [4] of 9. The same compound showed a 50% inhibitory concentration (IC50) in the series listed under Oryctolagus cuniculus [3] of 260 nM. `CCCCCCCCCCCCCCOc1ccc(CCN(C(C)=O)c2cccc(C[n+]3csc(C)c3)c2)cc1` returned an IC50 in the series filed under Oryctolagus cuniculus [5] of 4.3 µM. Take `CCCCCCCCCCCCCCOc1c(C)cccc1CN(C(C)=O)c1cccc(C[n+]2csc(C)c2)c1.[Br-]`: in the series with Mus musculus [1], the Lethality was found to be 20%. In addition, the Dead/total with Mus musculus [6] is listed as 2. In the series filed under Oryctolagus cuniculus [3], this compound had an IC50 of 3200 nM.

As to `CCCCCCCCCCCCCCOc1ccc(C(=O)Nc2cccc(C[n+]3csc(C)c3)c2)cc1`, the IC50 in the series filed under Oryctolagus cuniculus [3] is 5900 nM. In other words, the single-digit micromolar range.

In turn, `Cc1nnc2n1-c1sc(CCC(=O)N3CCOCC3)cc1C(c1ccccc1Cl)=NC2` [APAFANT] showed an IC50 in the series filed under Oryctolagus cuniculus [3] of 340 nM. In the series filed under Oryctolagus cuniculus [3], `CCCCCCCCCCCCCCOc1ccc(NC(=O)Nc2cccc(C[n+]3csc(C)c3)c2)cc1` returned an IC50 of 1500 nM. Turning to `CCCCCCCCCCCCCCOc1cc(CN(C(C)=O)c2cccc(C[n+]3csc(C)c3)c2)ccc1OC.[Br-]`, the Lethality with Mus musculus [1] was 27%. In the series with Mus musculus [7], this compound returned a Dead/total of 4. This compound gave a 50% inhibitory concentration (IC50) in the series filed under Oryctolagus cuniculus [3] of 370 nM. For the compound `CCCCCCCCCCCCCCOc1ccc(CNc2cccc(C[n+]3csc(C)c3)c2)cc1.[Br-]`, the Lethality with Mus musculus [1] is recorded as 42%. The compound further came in with a Dead/total with Mus musculus [8] of 5. The compound further showed a half-inhibitory concentration (IC50) in the series listed under Oryctolagus cuniculus [3] of 7100 nM. On to `CCCCCCCCCCCCCCOc1cccc(CC(=O)Nc2cccc(C[n+]3csc(C)c3)c2)c1.[Br-]`, for which, in the series on Mus musculus [1], the Lethality is 100%. Moreover, the Dead/total with Mus musculus [9] was determined as 12. The compound also had an IC50 in the series listed under Oryctolagus cuniculus [3] of 550 nM. `COc1cc([C@H]2CC[C@H](c3cc(OC)c(OC)c(OC)c3)O2)cc(OC)c1OC` came in with an IC50 in the series filed under Oryctolagus cuniculus [3] of 1600 nM. With `CCCCCCCCCCCCCCOc1cccc(OP(=O)([O-])Oc2cccc(C[n+]3csc(C)c3)c2)c1C(=O)OC`, in the series with Mus musculus [1], the Lethality amounted to 15%. Consider `CCCCCCCCCCCCCCOc1cc(CNC(=O)c2cccc(C[n+]3csc(C)c3)c2)cc(OC)c1.[Br-]`, for which the Inhibition (as a rule, the percentage by which the read-out fell short of the control) in the series listed under Oryctolagus cuniculus [10] stood at 43%. As for `CCCCCCCCCCCCCCOc1cc(OC)ccc1CN(C(C)=O)c1cccc(C[n+]2csc(C)c2)c1.[Br-]`, the Lethality with Mus musculus [1] was determined as 73%. The compound further registered a Dead/total in the series with Mus musculus [11] of 11. For the same compound, the concentration for half-maximal inhibition (IC50) in the series listed under Oryctolagus cuniculus [3] turned out to be 1400 nM.

For `CCCCCCCCCCCCCCOc1cc(CN(C(C)=O)c2cccc(C[n+]3csc(C)c3)c2)ccc1C.[Br-]`, in the series on Mus musculus [1], the Lethality was 86%. In addition, the Dead/total in the series on Mus musculus [12] was found to be 12. In the series filed under Oryctolagus cuniculus [3], inhibition was half-maximal at 6700 nM (IC50). In the case of `CCCCCCCCCCCCCCOc1ccc(CN(C(C)=O)c2cccc(C[n+]3csc(C)c3)c2)cc1OC`, in the series listed under Oryctolagus cuniculus [3], the IC50 worked out at 320 nM. For `CCCCCCCCCCCCCCOc1c(CN(C(C)=O)c2cccc(C[n+]3csc(C)c3)c2)cccc1OC.[Br-]`, the Lethality with Mus musculus [1] came to 85%. The same compound had a Dead/total in the series on Mus musculus [13] of 11. Besides, inhibition in the series filed under Oryctolagus cuniculus [3] was half-maximal at 2500 nM (IC50).

`CCCCCCCCCCCCCCCCOc1ccc(OCC(=O)Nc2cccc(C[n+]3csc(C)c3)c2)cc1` registered an IC50 in the series filed under Oryctolagus cuniculus [3] of 5000 nM. Still for that read-out and setting: then `CCCCCCCCCCCCCCOc1cc(CN(C(C)=O)c2cccc(C[n+]3csc(C)c3)c2)cc(OC)c1`, with 960 nM. As to `CCCCCCCCCCCCCCOc1ccc(C)cc1CN(C(C)=O)c1cccc(C[n+]2csc(C)c2)c1.[Br-]`, in the series with Mus musculus [1], the Lethality stood at 39%. Further, the Dead/total with Mus musculus [14] was 9. In the series filed under Oryctolagus cuniculus [3], this compound gave an IC50 of 1500 nM.

(Values after ChEMBL document CHEMBL1125559, “Analogues of platelet activating factor. 7. Bis-aryl amide and bis-aryl urea receptor antagonists of PAF” (J Med Chem, 1992).)
